This note sets out measurements from ChEMBL document CHEMBL3351736, “A promising camptothecin derivative: Semisynthesis, antitumor activity and intestinal permeability” (Eur J Med Chem, 2014).

The structures appear in SMILES notation. The source made the active and inactive calls. The calls are words filed in the database; no cut-off is given here.

Data set [1] is described as follows: Cytotoxicity against human Caco2 cells after 24 hrs by MTT assay. Particulars: Caco-2, 24 h. It is filed as functional, cell-based. For orientation: Formazan colour is commonly taken as a measure of viable cells.
In data set [2] the test system is A-375. Nature of the data set: Cytotoxicity against human A375 cells after 24 hrs by MTT assay. In kind it is functional, cell-based. The settings on record: A-375, 24 h. The procedure, abridged:
(§1)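 Cells seeded at 25000 per well and held 24 h at 37 °C in 5% CO2. Medium was then renewed and compounds added at increasing concentrations (DMSO 0.1%, or water for topotecan) for 24 h. MTT solution (5 mg/mL) was added for 3 h at 37 °C, then absorbance read at 570 nm, corrected at 630 nm. IC50 in µM.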

The next data set has as its system MDA-MB-231. The data set can be described thus: Cytotoxicity against human MDA-MB-231 cells after 24 hrs by MTT assay. It is filed as functional, cell-based. Particulars: MDA-MB-231, 24 h. The procedure, abridged:
as §1

Data set [3] deals with Caco-2. Nature of the data set: Induction of apoptosis in human Caco2 cells assessed as vital cells at 0.05 uM after 24 hrs by Annexin V/propidium iodide staining-based flow cytometric analysis (reference value: 96.67 +/- 1.02%). In kind it is functional.
For data set [4], the system named is Caco-2. The data set can be described thus: Induction of apoptosis in human Caco2 cells assessed as early apoptotic cells at 0.05 uM after 48 hrs by Annexin V/propidium iodide staining-based flow cytometric analysis (reference value: 0.72 +/- 0.03%). It is filed as functional. In general terms: Flow cytometry measures light scatter and fluorescence of single cells or particles in a stream.

The subject of data set [5] is Caco-2. Nature of the data set: Induction of apoptosis in human Caco2 cells assessed as late apoptotic cells at 0.05 uM after 24 hrs by Annexin V/propidium iodide staining-based flow cytometric analysis (reference value: 2.20 +/- 0.77%). It is filed as functional.
The test system of data set [6] is Caco-2. Nature of the data set: Induction of apoptosis in human Caco2 cells assessed as late apoptotic cells at 0.05 uM after 48 hrs by Annexin V/propidium iodide staining-based flow cytometric analysis (reference value: 2.20 +/- 0.77%). It is filed as functional.
For data set [7], the system named is Caco-2. The data set can be described thus: Induction of apoptosis in human Caco2 cells assessed as necrotic cells at 0.5 uM after 24 hrs by Annexin V/propidium iodide staining-based flow cytometric analysis (reference value: 0.41 +/- 0.02%). In kind it is functional.
Data set [8] concerns Caco-2. Nature of the data set: Induction of apoptosis in human Caco2 cells assessed as necrotic cells at 0.5 uM after 48 hrs by Annexin V/propidium iodide staining-based flow cytometric analysis (reference value: 0.41 +/- 0.02%). It is filed as functional.
For data set [9], the system named is HeLa. Nature of the data set: Induction of apoptosis in human HeLa cells assessed as inhibition of DNA synthesis at 0.8 to 1.6 uM after 24 hrs by BrdU staining-based ELISA. In kind it is functional, cell-based. The method in brief: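 BrdU colorimetric cell proliferation ELISA. Cells seeded at 25,000 per well, compounds added 24 h after seeding and incubated 24 h. Cells fixed and the immunoassay run per kit. Absorbance read at 370-492 nm over 3 intervals of 5 min; absorbance difference proportional to BrdU incorporation. Mean of three separate experiments in triplicate, compared with untreated control.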
In general terms: Incorporation of labelled thymidine or its analogues reports DNA synthesis.

The subject of data set [10] is A-375. Nature of the data set: Induction of apoptosis in human A375 cells assessed as p53 phosphorylation at Ser15 by Western blotting analysis. In kind it is functional, cell-based. The procedure, abridged: (§2)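 Cells treated 24 h. About 10^6 cells lysed on ice 15 min in Hepes pH 7.4/Triton X-100 buffer with phosphatase and protease inhibitors, then spun 13,000 × g. 30 µg protein run on 12% SDS-PAGE and blotted to nitrocellulose. Primary anti-phospho-p53 (Ser15) and anti-p53 at 1:1000 for 2 h at room temperature, then HRP secondary and ECL densitometry. Results referred to untreated control.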

Data set [11] deals with HeLa. The data set can be described thus: Induction of apoptosis in human HeLa cells assessed as p53 phosphorylation at Ser15 by Western blotting analysis. It is filed as functional, cell-based. The procedure, abridged: as §2
Data set [12] in a line: Permeability from apical to basolateral side in human Caco2 cells at 10 to 50 uM after 15 to 90 mins by HPLC analysis. It is filed as ADME, cell-based. The settings on record: caco-2, 50 µM. The procedure, abridged: (§3)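 Caco-2 cells seeded at 400,000 per polycarbonate transwell insert (0.4 μm pore) and grown in DMEM for 19-22 days to confluence at 37°C, 5% CO2. TEER checked before and after each run. Compound in donor chamber, buffer in receiver. Run at 37°C with 50 rpm orbital shaking. Receiver sampled at 15, 30, 60 and 90 min with buffer replacement; donor sampled at start and end. HPLC quantitation; three independent experiments.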

Data set [13] is described as follows: Permeability from basolateral to apical side in human Caco2 cells at 10 to 50 uM after 15 to 90 mins by HPLC analysis. In kind it is ADME, cell-based. Particulars: caco-2, 50 µM. The method in brief:
as §3

Turning to `CC[C@@]1(O)C(=O)OCc2c1cc1n(c2=O)Cc2cc3c(CN(C)C)c(O)ccc3nc2-1.Cl` [TOPOTECAN HYDROCHLORIDE], the values for the IC50 (in [1]; in the data set on A-375 [2]; in the data set on MDA-MB-231) were 119 nM, 162 nM and 473 nM, respectively. Moreover, the Activity turned out to be 71.4% in the data set on Caco-2 [3]; 2.36% in the data set with Caco-2 [4]; 19.54% in the data set on Caco-2 [5]; 48.06% in the data set on Caco-2 [6]; 8.54% in the data set with Caco-2 [7]; 2.88% with Caco-2 [8]. In addition, the result with HeLa [9] and in the data set with A-375 [10] was Active. Moreover, in the data set on HeLa [11], the outcome was inactive. The permeability result in data set [12] and in data set [13] was “permeable” in each case.

In general, IC50 refers to the concentration that inhibits the measured activity by half. A higher IC50 goes with lower potency.
